We go through 17 compounds from ChEMBL document CHEMBL1149316, “Bioisosteric modifications of 2-arylureidobenzoic acids: selective noncompetitive antagonists for the homomeric kainate receptor subtype GluR5” (J Med Chem, 2004).

The target in assay [1] is T1, Glutamate receptor ionotropic, kainate 1 (Homo sapiens, UniProt P39086). As to the kind of experiment: Antagonist activity at human homomeric GluR5 expressed in HEK293 cells assessed as inhibition of intracellular calcium concentration by FLIPR assay. It is filed as functional, cell-based. For orientation: A change in cytosolic calcium serves as a functional read-out for many receptors and channels.

The target in assay [2] is Glutamate receptor ionotropic, kainate 2 (Homo sapiens, UniProt Q13002). As to the kind of experiment: Antagonist activity at human homomeric GluR6 expressed in HEK293 cells assessed as inhibition of intracellular calcium concentration by FLIPR assay. It is filed as functional, cell-based. Put shortly:
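Stably transfected HEK293 cells were grown in DMEM with 10% FCS at 37 °C. Cells were plated on PEI-coated plates 24 h before loading with 2 μM Fluo-4-AM for 60 min at room temperature, then washed into Na⁺-free Ringer at pH 7.4. Test compound was preincubated 1.5 min, then 0.2 μM domoic acid (final) was added. The Ca²⁺ rise was read by FLIPR (ex 488 nm, em 510–570 nm). IC50 reported.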

Assay [3] deals with Glutamate receptor 3 (Rattus norvegicus) (UniProt P19492). The assay is described as follows: Antagonist activity at rat homomeric recombinant GluR3 expressed in HEK293 cells assessed as inhibition of intracellular calcium concentration at 30 uM by FLIPR assay. The class given is functional, cell-based. In outline:
(§1)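 AMPA-subunit HEK293 lines were grown with 100 μg/mL SPD 502 in the medium. Cells were loaded with 2 μM Fluo-4-AM for 30 min at room temperature and washed into Na⁺-free Ringer at pH 7.4. All solutions contained 100 μM cyclothiazide. Test compound was preincubated 1.5 min before 25 μM Glu (final) was added. The Ca²⁺ rise was read by FLIPR at room temperature. Solvent (EtOH or DMSO) was ≤1.0%.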

In the next assay the target is Glutamate receptor 2 (Rattus norvegicus, UniProt P19491). As to the kind of experiment: Antagonist activity at rat homomeric recombinant GluR2 expressed in HEK293 cells assessed as inhibition of intracellular calcium concentration by FLIPR assay. The class given is functional, cell-based. In outline:
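Cells were loaded with 2 μM Fluo-4-AM for 30 min at room temperature and washed into Na⁺-free Ringer at pH 7.4. All solutions contained 100 μM cyclothiazide. The Ca²⁺ rise was read by FLIPR at room temperature. Solvent (EtOH or DMSO) was ≤1.0%.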

Assay [4] deals with Glutamate receptor 1 (Rattus norvegicus) (UniProt P19490). As to the kind of experiment: Antagonist activity at rat homomeric recombinant GluR1 expressed in HEK293 cells assessed as inhibition of intracellular calcium concentration at 30 uM by FLIPR assay. It is filed as functional, cell-based. Put shortly: as §1
In a further assay the target is Glutamate receptor 4 (Rattus norvegicus, UniProt P19493). As to the kind of experiment: Antagonist activity at rat homomeric recombinant GluR4 expressed in HEK293 cells assessed as inhibition of intracellular calcium concentration by FLIPR assay. It is filed as functional, cell-based. In outline:
as §1

For a further assay, the target named is Glutamate receptor 3 (Rattus norvegicus, UniProt P19492). The assay is described as follows: Antagonist activity at rat homomeric recombinant GluR3 expressed in HEK293 cells assessed as inhibition of intracellular calcium concentration by FLIPR assay. It is filed as functional, cell-based. In outline:
as §1

In assay [5] the target is Glutamate receptor 4 (Rattus norvegicus) (UniProt P19493). As to the kind of experiment: Antagonist activity at rat homomeric recombinant GluR4 expressed in HEK293 cells assessed as inhibition of intracellular calcium concentration at 30 uM by FLIPR assay. The class given is functional, cell-based. Put shortly: as §1
Another assay concerns the target Glutamate receptor 1 (Rattus norvegicus, UniProt P19490). As to the kind of experiment: Antagonist activity at rat homomeric recombinant GluR1 expressed in HEK293 cells assessed as inhibition of intracellular calcium concentration by FLIPR assay. It is filed as functional, cell-based. In outline: as §1
Assay [6] addresses T1, Glutamate receptor ionotropic, kainate 1. As to the kind of experiment: Displacement of [3HATPA from human recombinant GluR5. Put shortly: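 GluR5 HEK293 membranes were washed in 50 mM Tris-HCl (pH 7.1) at 0–4 °C and centrifuged at 27000g. 46–84 μg protein was incubated with 3 nM [³H]ATPA for 60 min at 2 °C. Nonspecific binding was defined with 0.6 mM Glu. Binding was stopped by rapid filtration and counted by liquid scintillation. Compounds were tested at 3–30 μM.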

Another assay deals with Mus musculus. As to the kind of experiment: Effect on ATPA-induced rigidity in mouse dosed intravenously 30 mins before ATPA administration. The following applies: iv. The class given is functional. Put shortly:
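Female NMRI mice (20–25 g) received test substance iv (n = 8 per dose) 30 min before iv ATPA at 30 mg/kg. ATPA was given at 3 mg/mL in saline, pH 7. Rigidity was scored 30 min after ATPA as loss of righting and lack of movement on a 45° grid. Results were taken as the percent of mice rigid, and ED50 was derived.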

Assay [7] has as its target Glutamate receptor 2 (Rattus norvegicus) (UniProt P19491). As to the kind of experiment: Antagonist activity at rat homomeric recombinant GluR2 expressed in HEK293 cells assessed as inhibition of intracellular calcium concentration at 30 uM by FLIPR assay. It is filed as functional, cell-based. Put shortly:
as §1

By pIC50 is commonly meant the negative decadic logarithm of the IC50, by convention in mol/L. For orientation: ED50 means the dose at which the effect has come halfway, by size or by number of responders. A low value points to an effect at a small dose.

pIC50: −log10 of the molar value. Active and inactive are the calls of the source. The rule behind the calls is not given here.

Sequence of Glutamate receptor 3 (Rattus norvegicus) (P19492 whole entry): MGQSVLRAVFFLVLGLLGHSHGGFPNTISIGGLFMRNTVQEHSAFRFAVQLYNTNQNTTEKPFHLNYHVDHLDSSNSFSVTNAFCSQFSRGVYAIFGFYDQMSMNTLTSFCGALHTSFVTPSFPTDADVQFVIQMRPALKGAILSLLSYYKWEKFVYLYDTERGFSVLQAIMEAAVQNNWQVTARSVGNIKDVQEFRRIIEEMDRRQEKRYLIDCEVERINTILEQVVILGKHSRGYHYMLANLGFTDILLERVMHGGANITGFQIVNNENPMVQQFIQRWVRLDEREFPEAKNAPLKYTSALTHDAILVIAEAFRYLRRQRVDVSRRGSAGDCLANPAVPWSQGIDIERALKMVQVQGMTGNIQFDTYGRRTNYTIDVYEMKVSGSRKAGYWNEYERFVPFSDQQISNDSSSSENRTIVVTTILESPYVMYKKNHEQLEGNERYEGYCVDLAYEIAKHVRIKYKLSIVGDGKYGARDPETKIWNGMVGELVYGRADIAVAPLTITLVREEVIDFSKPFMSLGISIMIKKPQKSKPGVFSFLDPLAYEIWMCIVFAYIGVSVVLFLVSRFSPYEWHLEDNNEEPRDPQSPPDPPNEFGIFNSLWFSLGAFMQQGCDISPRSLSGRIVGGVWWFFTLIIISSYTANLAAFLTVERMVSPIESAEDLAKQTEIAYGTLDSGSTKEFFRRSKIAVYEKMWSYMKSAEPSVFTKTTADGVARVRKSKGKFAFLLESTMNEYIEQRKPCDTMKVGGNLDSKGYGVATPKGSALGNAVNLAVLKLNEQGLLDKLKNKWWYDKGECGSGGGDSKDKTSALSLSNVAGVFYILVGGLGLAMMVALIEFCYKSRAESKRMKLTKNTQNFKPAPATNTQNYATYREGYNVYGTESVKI
Sequence of Glutamate receptor 3 (P19492 whole entry): as above
Sequence of Glutamate receptor 1 (Rattus norvegicus) (P19490 whole entry): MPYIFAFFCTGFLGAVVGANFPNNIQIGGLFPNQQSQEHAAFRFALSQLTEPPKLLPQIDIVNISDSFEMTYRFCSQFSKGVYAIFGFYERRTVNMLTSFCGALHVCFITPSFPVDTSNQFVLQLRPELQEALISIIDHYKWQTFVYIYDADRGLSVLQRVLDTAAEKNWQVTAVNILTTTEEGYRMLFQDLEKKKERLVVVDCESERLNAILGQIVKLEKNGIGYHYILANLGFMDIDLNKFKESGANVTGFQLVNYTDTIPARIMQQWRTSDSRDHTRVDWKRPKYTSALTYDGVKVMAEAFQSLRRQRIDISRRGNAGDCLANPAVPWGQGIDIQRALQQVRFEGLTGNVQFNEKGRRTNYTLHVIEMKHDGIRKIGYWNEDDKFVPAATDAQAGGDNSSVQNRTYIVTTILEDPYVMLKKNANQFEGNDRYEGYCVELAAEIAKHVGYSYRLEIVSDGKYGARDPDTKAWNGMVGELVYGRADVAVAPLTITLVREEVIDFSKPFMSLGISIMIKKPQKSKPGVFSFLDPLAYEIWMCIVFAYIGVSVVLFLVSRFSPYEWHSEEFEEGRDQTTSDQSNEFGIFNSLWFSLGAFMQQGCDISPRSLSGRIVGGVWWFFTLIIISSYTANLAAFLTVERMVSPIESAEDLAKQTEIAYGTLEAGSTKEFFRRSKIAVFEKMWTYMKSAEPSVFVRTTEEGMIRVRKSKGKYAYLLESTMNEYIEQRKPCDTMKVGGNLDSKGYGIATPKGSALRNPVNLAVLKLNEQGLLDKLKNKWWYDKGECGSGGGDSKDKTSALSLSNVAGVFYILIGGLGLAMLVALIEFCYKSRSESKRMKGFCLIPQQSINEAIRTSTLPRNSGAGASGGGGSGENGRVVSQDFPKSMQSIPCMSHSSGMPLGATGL
Sequence of Glutamate receptor 1 (P19490 whole entry): as above
T1 sequence (P39086 whole entry): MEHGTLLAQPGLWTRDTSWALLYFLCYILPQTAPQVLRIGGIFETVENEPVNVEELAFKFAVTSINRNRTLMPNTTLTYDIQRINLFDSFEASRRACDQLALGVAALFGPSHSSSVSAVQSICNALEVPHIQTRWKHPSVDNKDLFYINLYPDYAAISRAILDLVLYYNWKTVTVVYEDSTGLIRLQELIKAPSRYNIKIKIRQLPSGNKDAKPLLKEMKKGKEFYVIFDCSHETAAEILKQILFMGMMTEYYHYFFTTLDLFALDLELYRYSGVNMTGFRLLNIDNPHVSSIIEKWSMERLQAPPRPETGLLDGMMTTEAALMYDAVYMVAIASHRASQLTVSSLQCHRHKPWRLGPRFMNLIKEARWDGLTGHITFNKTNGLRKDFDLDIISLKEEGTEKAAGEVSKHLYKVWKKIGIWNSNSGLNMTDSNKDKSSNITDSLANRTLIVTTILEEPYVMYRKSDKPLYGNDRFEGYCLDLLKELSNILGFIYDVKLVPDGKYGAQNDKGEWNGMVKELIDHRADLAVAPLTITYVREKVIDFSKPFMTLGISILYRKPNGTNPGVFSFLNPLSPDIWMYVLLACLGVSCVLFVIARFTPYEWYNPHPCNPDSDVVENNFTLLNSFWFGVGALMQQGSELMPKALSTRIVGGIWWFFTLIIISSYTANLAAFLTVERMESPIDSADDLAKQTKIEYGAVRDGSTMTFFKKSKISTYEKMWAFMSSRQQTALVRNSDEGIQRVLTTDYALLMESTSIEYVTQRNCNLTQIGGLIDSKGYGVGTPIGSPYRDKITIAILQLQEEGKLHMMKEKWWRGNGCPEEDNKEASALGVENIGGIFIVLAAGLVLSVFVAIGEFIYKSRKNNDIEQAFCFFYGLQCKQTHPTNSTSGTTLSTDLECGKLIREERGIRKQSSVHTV
Sequence of Glutamate receptor ionotropic, kainate 2 (Q13002 whole entry): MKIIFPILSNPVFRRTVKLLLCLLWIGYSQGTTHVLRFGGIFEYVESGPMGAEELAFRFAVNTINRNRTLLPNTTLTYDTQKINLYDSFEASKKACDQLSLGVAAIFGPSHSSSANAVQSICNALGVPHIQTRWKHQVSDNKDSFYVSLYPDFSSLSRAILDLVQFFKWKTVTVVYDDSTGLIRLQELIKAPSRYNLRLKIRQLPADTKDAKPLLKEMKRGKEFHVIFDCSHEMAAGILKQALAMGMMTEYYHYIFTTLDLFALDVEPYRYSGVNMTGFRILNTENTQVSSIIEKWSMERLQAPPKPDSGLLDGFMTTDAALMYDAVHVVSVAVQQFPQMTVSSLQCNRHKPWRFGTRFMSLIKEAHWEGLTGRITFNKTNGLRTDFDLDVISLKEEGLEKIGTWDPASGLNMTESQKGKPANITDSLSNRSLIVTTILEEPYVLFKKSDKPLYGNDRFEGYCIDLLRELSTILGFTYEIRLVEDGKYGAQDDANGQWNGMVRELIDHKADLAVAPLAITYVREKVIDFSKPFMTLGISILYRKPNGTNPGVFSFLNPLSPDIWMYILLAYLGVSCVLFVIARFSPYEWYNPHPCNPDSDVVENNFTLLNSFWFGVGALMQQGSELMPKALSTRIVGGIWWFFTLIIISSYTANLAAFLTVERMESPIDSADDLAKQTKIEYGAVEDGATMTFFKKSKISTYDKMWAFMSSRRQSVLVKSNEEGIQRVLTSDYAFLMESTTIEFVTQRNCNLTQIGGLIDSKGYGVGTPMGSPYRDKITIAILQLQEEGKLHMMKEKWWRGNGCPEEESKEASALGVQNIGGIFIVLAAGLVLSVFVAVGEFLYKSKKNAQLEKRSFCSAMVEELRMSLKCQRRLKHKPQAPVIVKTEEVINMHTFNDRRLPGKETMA
Sequence of Glutamate receptor 4 (P19493 whole entry): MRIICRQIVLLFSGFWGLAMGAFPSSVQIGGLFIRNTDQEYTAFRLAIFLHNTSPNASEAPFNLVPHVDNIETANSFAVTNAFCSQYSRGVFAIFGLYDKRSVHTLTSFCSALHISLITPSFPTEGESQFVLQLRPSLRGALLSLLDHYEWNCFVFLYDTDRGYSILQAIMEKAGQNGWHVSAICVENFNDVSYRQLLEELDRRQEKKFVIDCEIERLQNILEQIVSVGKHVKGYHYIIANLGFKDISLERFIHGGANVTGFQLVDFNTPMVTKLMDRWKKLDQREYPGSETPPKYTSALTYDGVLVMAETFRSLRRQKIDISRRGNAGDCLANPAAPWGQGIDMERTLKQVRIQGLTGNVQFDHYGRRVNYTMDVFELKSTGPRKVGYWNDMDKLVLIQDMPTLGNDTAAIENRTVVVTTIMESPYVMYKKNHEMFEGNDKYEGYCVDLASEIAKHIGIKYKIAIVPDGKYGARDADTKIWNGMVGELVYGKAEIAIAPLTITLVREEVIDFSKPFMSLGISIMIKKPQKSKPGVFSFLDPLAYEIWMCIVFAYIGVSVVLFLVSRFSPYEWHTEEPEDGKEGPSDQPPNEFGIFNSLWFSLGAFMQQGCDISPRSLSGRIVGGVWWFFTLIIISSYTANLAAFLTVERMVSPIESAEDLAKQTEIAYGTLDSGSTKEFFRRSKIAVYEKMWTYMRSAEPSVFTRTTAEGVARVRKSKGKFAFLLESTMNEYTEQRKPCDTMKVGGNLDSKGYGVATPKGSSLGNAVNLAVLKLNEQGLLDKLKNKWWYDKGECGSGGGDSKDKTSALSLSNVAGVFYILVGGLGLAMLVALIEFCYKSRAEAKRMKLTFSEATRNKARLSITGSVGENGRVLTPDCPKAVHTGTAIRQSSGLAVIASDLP
Sequence of Glutamate receptor 4 (Rattus norvegicus) (P19493 whole entry): as above

Consider `O=C(Nc1cccc(Br)c1)n1[nH]c(=O)c2ccc(Cl)cc21`, for which the pIC50 in [1] is less than 4.30.
Same read-out and setting: in the case of `Nc1ccc(Cl)cc1NC(=O)Nc1cccc(C(F)(F)F)c1` it was less than 4.52.
On the same count and under the same terms, in the case of `O=C(Nc1cccc(C(F)(F)F)c1)Nc1cc(Cl)ccc1O` it was less than 4.52; in that of `O=C(Nc1cccc(C(F)(F)F)c1)Nc1cc(Cl)ccc1CO`, less than 5.00.
With `O=C(Nc1cccc(Br)c1)Nc1cc(Cl)ccc1-c1nnn[nH]1`, the pIC50 is less than 5.00 in assay [2]; less than 4.00 at Glutamate receptor 2; less than 4.00 on Glutamate receptor 4; less than 4.00 on Glutamate receptor 3; less than 4.00 at Glutamate receptor 1; less than 4.52 in [6]. For the same compound, the pIC50 in assay [1] was 5.70. Moreover, the result in [3], in [4], in assay [5] and in [7] was inactive. The compound further displayed an ED50 with Mus musculus of 5.5 mg/kg.
Regarding `O=C(O)CCc1ccc(Cl)cc1NC(=O)Nc1cccc(Br)c1`, the pIC50 in assay [1] is less than 4.52.
Consider `COC(=O)c1ccc(Cl)cc1NC(=O)Nc1cccc(Br)c1`, for which the pIC50 in assay [1] is less than 4.52.
For `O=C(Nc1cccc(Br)c1)Nc1cc(Cl)ccc1[N+](=O)[O-]`, the pIC50 in assay [1] was less than 5.52.
As for `N#Cc1ccc(Cl)cc1NC(=O)Nc1cccc(C(F)(F)F)c1`, the pIC50 in [1] is less than 5.52.
On to `O=C(O)Cc1ccc(Cl)cc1NC(=O)Nc1cccc(Br)c1`, for which the pIC50 in [2] is less than 4.30; on Glutamate receptor 2, less than 4.00; on Glutamate receptor 4, less than 4.00; on Glutamate receptor 3 it was less than 4.00; at Glutamate receptor 1, less than 4.00; in assay [6], less than 4.52. Further, the pIC50 in assay [1] was 5.44. Further, the result in [3], in assay [4], in assay [5] and in assay [7] was inactive. Besides, the ED50 with Mus musculus is greater than 30 mg/kg.
Take `O=C(Nc1cccc(Br)c1)Nc1cc(Cl)ccc1S(=O)(=O)O`: the pIC50 was 4.43 in assay [2]; less than 4.00 on Glutamate receptor 2; less than 4.00 on Glutamate receptor 4; less than 4.00 on Glutamate receptor 3; less than 4.00 at Glutamate receptor 1; less than 4.52 in assay [6]. Further, the pIC50 in [1] was 5.82. In the assay on Mus musculus, this compound yielded an ED50 of 29 mg/kg.
On to `O=C(Nc1cccc(Br)c1)Oc1cc(Cl)ccc1C(=O)O`, for which the pIC50 in [1] is less than 4.52.
As for `O=C(O)c1ccc(Cl)cc1Nc1c(Nc2cccc(Br)c2)c(=O)c1=O`, the pIC50 in [1] was less than 4.52.
`O=C(Nc1cccc(Br)c1)Nc1cc(Cl)ccc1-c1nc(=O)o[nH]1`: the pIC50 was less than 4.52 in [2]; less than 4.00 on Glutamate receptor 2; less than 4.00 at Glutamate receptor 4; less than 4.00 on Glutamate receptor 3; less than 4.00 on Glutamate receptor 1; less than 4.52 in [6]. In assay [1], the pIC50 is 5.34. Besides, the result in [3], in assay [4], in assay [5] and in [7] was inactive. In the assay with Mus musculus, this compound had an ED50 greater than 100 mg/kg.
For the compound `O=C(Nc1cccc(C(F)(F)F)c1)Nc1cc(Cl)ccc1[N+](=O)[O-]`, the pIC50 in [1] is less than 5.52.
As to `O=C(Nc1cccc(Br)c1)Nc1cc(Cl)ccc1C(=O)O`, the outcome in assay [3], in assay [4], in assay [5] and in assay [7] was inactive. Moreover, the negative logarithm of the IC50 (pIC50) at Glutamate receptor 2, at Glutamate receptor 4, on Glutamate receptor 3 and at Glutamate receptor 1 was less than 4.00 in each case.
`O=C(Nc1ccc2ccccc2c1)Nc1cc(Cl)ccc1C(=O)O`: the outcome in assay [3], in assay [4], in assay [5] and in assay [7] was inactive. In addition, the pIC50 at Glutamate receptor 4, on Glutamate receptor 3 and at Glutamate receptor 1 was less than 4.00 throughout. In the assay with Mus musculus, this compound had an ED50 greater than 30 mg/kg.
